≈ marks a conversion by molar mass, not a printed value. Calls of active or inactive are those of the source. The calls are words filed in the database; no cut-off is given here.

The subject of data set [1] is HT-1080. In words: Cytotoxicity against human HT1080 cells assessed as nitric oxide concentration at 100 ug/ml after 72 hrs by crystal violet coloration assay (reference value: 100%). Format: functional.
The subject of data set [2] is HT-1080. Description: Cytotoxicity against human HT1080 cells after 72 hrs by MTT assay. It counts as functional. As to conditions: for CC50: HT-1080, 72 h, read-out: TD50 (the source's name). In short, it runs like this:
(§1)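 Cells from passages 1–4 after thawing, seeded at about 2–5·10⁴ cells/mL with compounds added immediately. Incubation 72 h, 37 °C, 5% CO₂. MTT read-out: medium replaced with fresh medium containing 10 mM HEPES, MTT (2 mg/mL in HBSS) added for 3 h. Dissolved in DMSO plus glycine buffer pH 10.5, absorbance 540 nm. TD50 = concentration giving 50% cell kill, averaged from CV and MTT.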

For data set [3], the system named is MG-22A. Description: Cytotoxicity against mouse MG-22A cells after 72 hrs by MTT assay. It counts as functional. The following applies: for CC50: read-out: TD50 (the source's name). An outline of the steps:
as §1

Data set [4] relates to MG-22A. Description: Cytotoxicity against mouse MG-22A cells assessed as nitric oxide concentration at 100 ug/ml after 72 hrs by crystal violet coloration assay (reference value: 100%). It counts as functional.
A short description of data set [5]: (§2) Cytotoxicity against mouse NIH/3T3 cells after 72 hrs by MTT assay. Format: cell-based, NIH3T3. The following applies: NIH/3T3 cells, read-out: TD50. In short, it runs like this:
as §1

The test system of data set [6] is HT-1080. Description: Induction of apoptosis in human HT1080 cells assessed as change in cell morphology after 72 hrs by acridine orange staining based fluorescence microscopic analysis. It counts as functional. In short, it runs like this: (§3)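 Adherent cells treated 72 h, 37 °C, 5% CO₂, in 96-well plates. Stained 2 min with acridine orange 10 μg/mL in PBS pH 7.4, washed once with PBS, then viewed in PBS by inverted fluorescence microscopy. Chromatin condensation shown by DNA staining: living cells green, apoptotic cells orange/yellow, necrotic cells red.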

For data set [7], the system named is HT-1080. In words: Induction of apoptosis in human HT1080 cells assessed as change in cell phenotype after 72 hrs by acridine orange staining based fluorescence microscopic analysis. It counts as functional. An outline of the steps: as §3
Data set [8] relates to NIH3T3. In words: Induction of apoptosis in mouse NIH/3T3 cells after 72 hrs by acridine orange staining based fluorescence microscopic analysis. Format: cell-based. The following applies: nih3t3, 72 h. In short, it runs like this: as §3
In data set [9] the test system is HT-1080. Description: Induction of mitochondria mediated apoptosis in human HT1080 cells assessed as change in cell phenotype after 72 hrs by acridine orange staining based fluorescence microscopic analysis. Format: functional. In short, it runs like this:
as §3

The test system of data set [10] is NIH3T3. The data set is described as §2. It counts as cell-based. The following applies: nih3t3, 72 h. An outline of the steps:
as §1

For data set [11], the system named is HT-1080. In words: Induction of apoptosis in human HT1080 cells assessed as nucleus fragmentation after 72 hrs by acridine orange staining based fluorescence microscopic analysis. It counts as functional, cell-based. In short, it runs like this:
as §3

Take `O=c1c2[se]c3ccccc3c2nc2cnccn12`: the Activity is recorded as 2% in the data set with HT-1080 [1] and 7% in the data set with MG-22A [4]. The result in the data set on HT-1080 [2] and with MG-22A [3] was inactive. In addition, in data set [5], the CC50 at 72 h turned out to be 27 µg/mL (≈ 89.9 µM).
Regarding `O=c1c2[se]c3ccccc3c2nc2sc3ccccc3n12`, the results for the Activity in the data set with HT-1080 [1] and in the data set with MG-22A [4] were 2% and 3%, respectively. Besides, the CC50 was 8.5 µg/mL (≈ 23.9 µM) with HT-1080 [2] and 9.5 µg/mL (≈ 26.7 µM) in the data set with MG-22A [3]. The CC50 at 72 h in data set [5] came out at 27 µg/mL (≈ 76 µM). The outcome in the data set with HT-1080 [6] was Active.
With `O=c1c2[se]c3ccccc3c2nc2ccccn12`, the figures for the Activity in the data set with HT-1080 [1], with MG-22A [4] and in the data set on NIH3T3 [8] were 5%, 7% and “Toxic”, respectively. Besides, the CC50 in the data set on HT-1080 [2] and in the data set with MG-22A [3] was 3 µg/mL (≈ 10 µM) each time. Further, the CC50 at 72 h in data set [5] was found to be 31 µg/mL (≈ 104 µM). Further, the result in the data set with HT-1080 [7] was Active.
Regarding `CCOC(=O)c1[se]c2ccccc2c1-c1ccc(C)s1`, the Activity with HT-1080 [1] and in the data set on MG-22A [4] was 350% throughout. Further, the results for the CC50 in the data set with HT-1080 [2] and in the data set on MG-22A [3] were 16 µg/mL (≈ 45.8 µM) and 19.5 µg/mL (≈ 55.8 µM), respectively. Besides, the CC50 at 72 h in [5] was 15 µg/mL (≈ 42.9 µM).
Turning to `O=c1c2[se]c3ccccc3c2nc2c(Cl)cc(C(F)(F)F)cn12`, the Activity in the data set on HT-1080 [1] was determined as 2%; in the data set with MG-22A [4], 8%. Besides, the CC50 was 3.5 µg/mL (≈ 8.71 µM) with HT-1080 [2] and 2.75 µg/mL (≈ 6.85 µM) in the data set with MG-22A [3]. Also, the CC50 at 72 h in data set [5] came out at 31 µg/mL (≈ 77.2 µM). Moreover, in the data set on HT-1080 [9], the outcome was Active.
As for `CCOC(=O)c1[se]c2ccccc2c1-c1ccc(C#N)cc1`, the figures for the Activity in the data set on HT-1080 [1] and in the data set with MG-22A [4] were 8% and 7%, respectively. The result in the data set with HT-1080 [2] and in the data set on MG-22A [3] was inactive. The CC50 at 72 h in data set [5] is 684 µg/mL (≈ 1930 µM).
On to `CCOC(=O)c1[se]c2ccccc2c1-c1ccsc1`, for which the Activity with HT-1080 [1] came to 13%; in the data set on MG-22A [4] it was 14%. Also, the result in the data set with HT-1080 [2] and in the data set on MG-22A [3] was inactive. Moreover, the CC50 at 72 h in data set [5] stood at 31 µg/mL (≈ 92.5 µM).
Take `CCOC(=O)c1[se]c2ccccc2c1Sc1ncccn1`: the Activity in the data set with HT-1080 [1] came to 8%; in the data set with MG-22A [4] it was 7%. Further, the outcome with HT-1080 [2] and with MG-22A [3] was inactive. Moreover, the CC50 at 72 h in data set [5] came to 840 µg/mL (≈ 2310 µM).
Take `CCOC(=O)c1[se]c2ccccc2c1Nc1cccnc1`: the Activity is 12% in the data set with HT-1080 [1] and 9% with MG-22A [4]. The result in the data set on HT-1080 [2] and with MG-22A [3] was inactive. Moreover, in data set [5], the CC50 at 72 h amounted to 1000 µg/mL (≈ 2900 µM).
For the molecule `O=c1c2[se]c3ccccc3c2nc2c3ncccc3ccn12`, the values for the Activity with HT-1080 [1] and in the data set with MG-22A [4] were 20% and 3%, respectively. Also, the outcome with HT-1080 [2] and in the data set on MG-22A [3] was inactive. The CC50 at 72 h in [5] stood at 56 µg/mL (≈ 160 µM).
Take `CCOC(=O)c1[se]c2ccccc2c1-c1ccc(OC(C)C)cc1`: the Activity is on record as 9% in the data set with HT-1080 [1], 15% with MG-22A [4] and “Non-toxic” with NIH3T3 [10]. Further, the result with HT-1080 [2] and with MG-22A [3] was inactive.
As for `CCOC(=O)c1[se]c2ccccc2c1C#Cc1ccccc1`, the Activity with HT-1080 [1] was found to be 15%; in the data set with MG-22A [4], 10%. The CC50 in the data set on HT-1080 [2] came out at 76 µg/mL (≈ 215 µM); in the data set on MG-22A [3], 87 µg/mL (≈ 246 µM). For the same molecule, in data set [5], the CC50 at 72 h was 614 µg/mL (≈ 1740 µM).
On the same counts, the results for `CCOC(=O)c1[se]c2ccccc2c1C#CC1=CCCCC1` are 200%, 200%, 32.5 µg/mL (≈ 91 µM), 32 µg/mL (≈ 89.6 µM) and 120 µg/mL (≈ 336 µM).
As for `Cc1csc2nc3c([se]c4ccccc43)c(=O)n12`, the figures for the Activity in the data set on HT-1080 [1] and in the data set on MG-22A [4] were 2% and 4%, respectively. In addition, the outcome in the data set with HT-1080 [2] and in the data set on MG-22A [3] was inactive. The CC50 at 72 h in [5] is 21 µg/mL (≈ 65.8 µM).
As for `CCOC(=O)c1[se]c2ccccc2c1Br`, the Activity in the data set on HT-1080 [1] is reported as 14%; with MG-22A [4] it was 40%. Besides, in the data set on HT-1080 [2], the result was inactive. Further, the CC50 in the data set on MG-22A [3] came to 40.5 µg/mL (≈ 122 µM). For the same molecule, in data set [5], the CC50 at 72 h is 896 µg/mL (≈ 2700 µM).
In the case of `O=c1c2[se]c3ccccc3c2nc2ccc(Cl)cn12`, the Activity in the data set on HT-1080 [1] is given as 3%; in the data set on MG-22A [4], 40%; in the data set on NIH3T3 [8], “Toxic”. Moreover, the CC50 with HT-1080 [2] and in the data set with MG-22A [3] was 3 µg/mL (≈ 8.99 µM) each time. In data set [5], the CC50 at 72 h worked out at 32 µg/mL (≈ 95.9 µM). Besides, the result with HT-1080 [11] was Active.
On to `CCOC(=O)c1[se]c2ccccc2c1-c1ccccc1`, for which the results for the Activity with HT-1080 [1] and in the data set with MG-22A [4] were 25% and 23%, respectively. In the data set with HT-1080 [2], the CC50 is 65 µg/mL (≈ 197 µM). Also, in the data set with MG-22A [3], the outcome was inactive. Further, in data set [5], the CC50 at 72 h turned out to be 16 µg/mL (≈ 48.6 µM).
Consider `CCOC(=O)c1[se]c2ccccc2c1-c1cc(F)c(F)c(F)c1`, for which the Activity in the data set with HT-1080 [1] was found to be 6%; in the data set with MG-22A [4], 12%. For the same molecule, in the data set on HT-1080 [2], the outcome was inactive. The CC50 with MG-22A [3] amounted to 81.5 µg/mL (≈ 213 µM). For the same molecule, the CC50 at 72 h in data set [5] came out at 100 µg/mL (≈ 261 µM).
